The record followed here is ChEMBL document CHEMBL5376013, “Design, synthesis and biological evaluation of novel morpholinopyrimidine-5-carbonitrile derivatives as dual PI3K/mTOR inhibitors” (RSC Med Chem, 2024).

In one data set the test system is A549. Put plainly: Antiproliferative activity against human A549 cells assessed as inhibition of cell growth by MTT assay. It is filed as functional, cell-based. A general note: Tetrazolium assays rely on reduction of a dye to a coloured formazan, in cell work by metabolically active cells.
The next data set has as its system PC-3. As to the kind of experiment: Antiproliferative activity against human PC-3 cells assessed as inhibition of cell growth by MTT assay. It is filed as functional, cell-based.
In the next data set the test system is MCF7. Put plainly: Antiproliferative activity against human MCF7 cells assessed as inhibition of cell growth by MTT assay. In kind it is functional, cell-based.
Data set [1] has as its system SR. Put plainly: Antiproliferative activity against human SR cells assessed as inhibition of cell growth. In kind it is functional, cell-based. The method, boiled down:
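SR leukemia cells from ATCC were cultured in DMEM with 10% FBS, 10 ug/ml insulin and 1% penicillin-streptomycin. Reconstituted MTT was added at 10% of culture volume for 2–4 h. Formazan was dissolved in solubilization solution and read at 570 nm. Viability was calculated as treated A570 over untreated A570 ×100, with dose-response curves.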

A short description of data set [2]: Inhibition of PI3K (unknown origin). Also noted: species or system Homo sapiens. The method, boiled down: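 ELISA kit PI3 kinase assay with LY294002 as reference. Inhibitor preincubated 10 min before PIP2 substrate in kinase reaction buffer (25 µl final), 1 h reaction. Product detected by competition with biotinylated PIP3 for GRP1, with SA-HRP and TMB colour.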

Data set [3] has as its system SR. As to the kind of experiment: cells. The settings on record: Homo sapiens.
Data set [4] addresses Serine/threonine-protein kinase mTOR (Homo sapiens, UniProt P42345). Put plainly: Inhibition of mTOR (unknown origin) incubated for 1 hr by ELISA analysis. The method, boiled down:
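Glutathione-coated plate loaded with mTOR substrate (1 h, room temperature). mTOR with compound in 2X kinase assay buffer, 30 min at 30 °C, then stop solution. Phospho-p70S6K-T389 detected by primary antibody, then HRP conjugate (1 h each), TMB, A450 with 540 or 595 nm reference.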
(An ELISA detects its analyte on a solid surface through an enzyme-linked reagent.)

Data set [5] in a line: Cytotoxicity against human PCS-800-011 cells assessed as inhibition of cell growth by MTT assay. It is filed as toxicity, cell-based.

The term IC50 denotes the concentration that gives 50% inhibition. For the molecule `O=S1(=O)CCc2nc(N3N=C(c4ccc(F)cc4)C[C@@H]3c3ccc(Cl)c(Cl)c3)nc(N3CCOCC3)c2C1`, the IC50 with A549 was determined as 23.8 µM; with PC-3, 19.1 µM; in the data set with MCF7, 30.7 µM.

On to `COc1ccc(-c2nc(N/N=C/c3cccc(Br)c3)nc(N3CCOCC3)c2C#N)cc1`, for which the IC50 in the data set on SR [1] came to 0.76 µM; in data set [2], 6.09 µM.

Consider `COc1ccc(-c2nc(N/N=C/c3cccc(O)c3)nc(N3CCOCC3)c2C#N)cc1`, for which the IC50 was 13.6 µM with SR [1] and 6.09 µM in data set [2].

Regarding `COc1ccc(-c2nc(N/N=C/c3ccc(O)c(OC)c3)nc(N3CCOCC3)c2C#N)cc1`, the figures for the half-inhibitory concentration (IC50) (with SR [1]; in data set [2]) were 4.37 µM and 6.09 µM, respectively.

As to `COc1cccc2c1C(=O)c1c(O)c3c(c(O)c1C2=O)C[C@@](O)(C(=O)CO)C[C@@H]3O[C@H]1C[C@H](N)[C@H](O)[C@H](C)O1` [DOXORUBICIN], the concentration for half-maximal inhibition (IC50) in the data set with SR [3] stood at 0.59 µM.

Take `CO[C@H]1C[C@@H]2CC[C@@H](C)[C@@](O)(O2)C(=O)C(=O)N2CCCC[C@H]2C(=O)O[C@H]([C@H](C)C[C@@H]2CC[C@@H](OCCO)[C@H](OC)C2)CC(=O)[C@H](C)/C=C(\C)[C@@H](O)[C@@H](OC)C(=O)[C@H](C)C[C@H](C)/C=C/C=C/C=C/1C` [EVEROLIMUS]: the IC50 in data set [4] was 0.53 µM.

`O=c1[nH]cc(F)c(=O)[nH]1` [FLUOROURACIL] displayed a half-inhibitory concentration (IC50) in the data set on SR [3] of 7.38 µM.

Take `CN[C@@H]1C[C@H]2O[C@@](C)([C@@H]1OC)n1c3ccccc3c3c4c(c5c6ccccc6n2c5c31)C(=O)NC4` [STAUROSPORINE]: the IC50 in data set [5] is 18.3 µM.
